Measured values taken from ChEMBL document CHEMBL4368918, “Structure-Based Design of Inhibitors Selective for Human Proteasome β2c or β2i Subunits” (J Med Chem, 2019).
Calls of active or inactive are those of the source. The calls are words filed in the database; no cut-off is given here.

How the values were obtained:
[1] = molecular target: T1, Proteasome subunit beta type-10 (Homo sapiens, UniProt P40306); experiment: Inhibition of 20S immunoproteasome beta 2 in human Raji cell lysates after 1 hr by competitive ABPP assay; assay type: subcellular, Lysate
T1 sequence (P40306 whole entry): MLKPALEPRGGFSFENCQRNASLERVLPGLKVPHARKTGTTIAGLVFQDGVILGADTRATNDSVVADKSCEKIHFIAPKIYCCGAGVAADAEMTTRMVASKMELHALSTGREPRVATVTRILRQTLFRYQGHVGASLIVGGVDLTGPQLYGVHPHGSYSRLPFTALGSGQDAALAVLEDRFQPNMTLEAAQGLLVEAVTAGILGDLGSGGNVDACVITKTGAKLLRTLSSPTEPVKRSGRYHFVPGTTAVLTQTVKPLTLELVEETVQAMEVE

[2] = molecular target: T2, Proteasome subunit beta type-8 (Homo sapiens, UniProt P28062); experiment: Inhibition of 20S immunoproteasome beta 5 in human Raji cell lysates after 1 hr by competitive ABPP assay; assay type: subcellular, Lysate
T2 sequence (P28062 whole entry): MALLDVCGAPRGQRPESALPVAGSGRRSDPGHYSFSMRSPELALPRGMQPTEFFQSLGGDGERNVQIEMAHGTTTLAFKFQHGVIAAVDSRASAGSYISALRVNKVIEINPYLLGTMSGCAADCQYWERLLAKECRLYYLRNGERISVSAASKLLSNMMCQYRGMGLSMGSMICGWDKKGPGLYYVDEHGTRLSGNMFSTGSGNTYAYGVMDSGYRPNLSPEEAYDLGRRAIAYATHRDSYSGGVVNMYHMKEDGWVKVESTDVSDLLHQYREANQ

[3] = molecular target: T1, Proteasome subunit beta type-10; experiment: Inhibition of 20S immunoproteasome beta 2 in human RPMI8226 cell lysates after 1 hr by coomassie brilliant blue staining-based fluorescence assay; assay type: subcellular, Lysate
[4] = molecular target: T2, Proteasome subunit beta type-8; experiment: Inhibition of 20S immunoproteasome beta 5 in human RPMI8226 cell lysates after 1 hr by coomassie brilliant blue staining-based fluorescence assay; assay type: subcellular, Lysate
Procedure, shortened: (§1)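 Living RPMI-8226 cells were grown in RPMI-1640 with 10% FCS. Cells at (5–8)×10⁵ cells/mL were exposed to inhibitor for 1 h at 37 °C, washed in PBS and lysed on ice for 1 h in digitonin/ATP buffer. Residual activity was read by cocktail-ABP labeling, SDS-PAGE and fluorescence densitometry relative to mock, with Coomassie staining correcting for loading. IC50 came from three independent experiments.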

[5] = molecular target: T3, Proteasome subunit beta type-9 (Homo sapiens, UniProt P28065); experiment: Inhibition of 20S immunoproteasome beta 1 in human RPMI8226 cell lysates after 1 hr by coomassie brilliant blue staining-based fluorescence assay; assay type: subcellular, Lysate; procedure, shortened: as §1
T3 sequence (P28065 whole entry): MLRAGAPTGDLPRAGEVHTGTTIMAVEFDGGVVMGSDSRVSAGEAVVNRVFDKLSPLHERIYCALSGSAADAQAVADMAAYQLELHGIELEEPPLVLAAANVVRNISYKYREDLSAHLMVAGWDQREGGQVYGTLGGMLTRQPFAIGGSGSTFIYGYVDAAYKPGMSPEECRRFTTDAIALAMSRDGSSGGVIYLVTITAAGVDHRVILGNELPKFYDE

[6] = molecular target: T4, Proteasome subunit beta type-10 (Homo sapiens) (UniProt P40306); experiment: Inhibition of Morp-Ala-Tyr(O-C2H4-BODIPY(FL))-1-DecAla-EK binding to 20S immunoproteasome beta 2 in human Raji cell lysates at 1 uM in presence of 3-probe mixture by competitive ABPP assay; assay type: subcellular; conditions: Lysate
T4 sequence (whole entry): T1 sequence (P40306 whole entry)

[7] = molecular target: T4, Proteasome subunit beta type-10 (Homo sapiens); experiment: Inhibition of Morp-Ala-Tyr(O-C2H4-BODIPY(FL))-1-DecAla-EK binding to immunoproteasome beta 2 in human Raji cell lysates at 0.1 uM by competitive ABPP assay; assay type: subcellular; conditions: Lysate
Procedure, shortened: (§2)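 Raji lysate was preincubated with inhibitor, then labeled with the BODIPY(FL) probe alone. β2i labeling was read by in-gel fluorescence at Cy2 settings after SDS-PAGE.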

[8] = molecular target: Proteasome Macropain subunit (Homo sapiens) (UniProt P49721); conditions: Raji, Lysate, 1 uM
[9] = molecular target: T4, Proteasome subunit beta type-10 (Homo sapiens); experiment: Binding affinity to 20S immunoproteasome beta 2 in human Raji cell lysates at 3 uM by ABPP assay; assay type: subcellular; conditions: Lysate
Procedure, shortened: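 Raji lysate (5 μg total protein, Tris pH 7.5, DTT, MgCl₂, glycerol, 2 mM ATP) was labeled with the BODIPY(FL) probe for 1 h at 37 °C. […] The wet gel was scanned at Cy2 settings.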

[10] = molecular target: T1, Proteasome subunit beta type-10; experiment: Inhibition of 20S immunoproteasome beta 2 (unknown origin) by cell based ABPP assay
Procedure, shortened: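 Living RPMI-8226 cells, (5–8) ×10^5 cells/mL, exposed to inhibitor 1 h at 37 °C, washed, lysed in digitonin buffer 1 h on ice; residual activity labelled with cocktail ABPs, SDS-PAGE in-gel fluorescence, bands divided by mock, Coomassie staining to correct loading. IC50 from mean of three independent experiments.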

Homo sapiens [11] = organism: Homo sapiens; experiment: Selectivity ratio of IC50 for 20S immunoproteasome beta 2 (unknown origin) to IC50 for 20S constitutive proteasome beta 2 trypsin-like activity (unknown origin)
[12] = molecular target: T5, Proteasome Macropain subunit MB1 (Homo sapiens, UniProt P28074); experiment: Inhibition of 20S constitutive proteasome beta 5 chymotrypsin-like activity in human RPMI8226 cell lysates after 1 hr by coomassie brilliant blue staining-based fluorescence assay; assay type: subcellular, Lysate
T5 sequence (P28074 whole entry): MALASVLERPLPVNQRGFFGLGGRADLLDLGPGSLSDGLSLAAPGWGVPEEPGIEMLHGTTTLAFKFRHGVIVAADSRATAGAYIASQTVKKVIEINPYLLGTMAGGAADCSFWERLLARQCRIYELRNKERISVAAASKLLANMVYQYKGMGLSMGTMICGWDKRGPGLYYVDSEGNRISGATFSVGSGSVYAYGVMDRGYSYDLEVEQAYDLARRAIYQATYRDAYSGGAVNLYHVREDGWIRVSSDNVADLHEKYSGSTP
Procedure, shortened: as §1, with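 “Cells” for “Living RPMI-8226 cells were grown in RPMI-1640 with 10% FCS. Cells”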

[13] = molecular target: T5, Proteasome Macropain subunit MB1; experiment: Inhibition of 20S constitutive proteasome beta 5 chymotrypsin-like activity in human Raji cell lysates after 1 hr by competitive ABPP assay; assay type: subcellular, Lysate
[14] = molecular target: T6, Proteasome subunit beta type-6 (Homo sapiens, UniProt P28072); experiment: Inhibition of 20S constitutive proteasome beta 1 caspase-like activity in human Raji cell lysates after 1 hr by competitive ABPP assay; assay type: subcellular, Lysate
T6 sequence (P28072 whole entry): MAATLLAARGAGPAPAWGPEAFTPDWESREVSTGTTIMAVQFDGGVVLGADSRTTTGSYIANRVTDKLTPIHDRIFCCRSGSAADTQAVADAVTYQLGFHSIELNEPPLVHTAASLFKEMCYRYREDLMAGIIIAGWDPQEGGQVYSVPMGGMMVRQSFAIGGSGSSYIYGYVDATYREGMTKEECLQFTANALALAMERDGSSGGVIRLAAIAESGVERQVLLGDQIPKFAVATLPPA
Procedure, shortened: (§3)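 Raji cells were sonicated in 3 volumes of Tris pH 7.5 lysis buffer containing DTT, MgCl₂, sucrose, 2 mM ATP and 0.05% digitonin. Lysate (5 μg protein, in buffer with 2 mM ATP and glycerol) was preincubated with inhibitor for 1 h at 37 °C, then with a cocktail of three fluorescent ABPs for 1 h. In-gel fluorescence densitometry was normalized to mock. IC50 came from the mean of three experiments.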

[15] = molecular target: T3, Proteasome subunit beta type-9; experiment: Inhibition of 20S immunoproteasome beta 1 in human Raji cell lysates after 1 hr by competitive ABPP assay; assay type: subcellular, Lysate
Procedure, shortened: as §3, with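 “h. […]” for “h.”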

Homo sapiens [16] = organism: Homo sapiens; experiment: Selectivity ratio of IC50 for 20S immunoproteasome beta 2 in human Raji cell lysates to IC50 for 20S constitutive proteasome beta 2 trypsin-like activity in human Raji cells; assay type: cell-based
Homo sapiens [17] = organism: Homo sapiens; experiment: Selectivity ratio of IC50 for 20S immunoproteasome beta 1 in human Raji cell lysates to IC50 for 20S constitutive proteasome beta 2 trypsin-like activity in human Raji cells; assay type: cell-based
Homo sapiens [18] = organism: Homo sapiens; experiment: Selectivity ratio of IC50 for 20S constitutive proteasome beta 1 caspase-like activity in human Raji cell lysates to IC50 for 20S constitutive proteasome beta 2 trypsin-like activity in human Raji cells; assay type: cell-based
Homo sapiens [19] = organism: Homo sapiens; experiment: Selectivity ratio of IC50 for 20S immunoproteasome beta 5 in human Raji cell lysates to IC50 for 20S constitutive proteasome beta 2 trypsin-like activity in human Raji cells; assay type: cell-based
Homo sapiens [20] = organism: Homo sapiens; experiment: Selectivity ratio of IC50 for 20S constitutive proteasome beta 5 chymotrypsin-like activity in human Raji cell lysates to IC50 for 20S constitutive proteasome beta 2 trypsin-like activity in human Raji cells; assay type: cell-based
[21] = molecular target: T7, Proteasome subunit beta type-7 (Homo sapiens, UniProt Q99436); experiment: Inhibition of 20S constitutive proteasome beta 2 trypsin-like activity in human RPMI8226 cell lysates after 1 hr by coomassie brilliant blue staining-based fluorescence assay; assay type: subcellular, Lysate
T7 sequence (Q99436 whole entry): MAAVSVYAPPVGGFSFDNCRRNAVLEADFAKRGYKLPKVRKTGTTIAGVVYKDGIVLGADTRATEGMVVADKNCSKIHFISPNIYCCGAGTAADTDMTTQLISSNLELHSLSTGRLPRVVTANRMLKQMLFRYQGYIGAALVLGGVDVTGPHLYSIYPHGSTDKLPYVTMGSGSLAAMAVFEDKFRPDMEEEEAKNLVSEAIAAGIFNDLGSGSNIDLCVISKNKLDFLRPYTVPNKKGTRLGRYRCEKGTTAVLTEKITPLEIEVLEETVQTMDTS

[22] = molecular target: Proteasome Macropain subunit (Homo sapiens) (UniProt P49721); experiment: Inhibition of Morp-Ala-Tyr(O-C2H4-BODIPY(FL))-1-DecAla-EK binding to 20S constitutive proteasome beta 2 in human Raji cell lysates at 0.3 uM in presence of 3-probe mixture by competitive ABPP assay; assay type: subcellular; conditions: Lysate
[23] = molecular target: T4, Proteasome subunit beta type-10 (Homo sapiens); experiment: Inhibition of Morp-Ala-Tyr(O-C2H4-BODIPY(FL))-1-DecAla-EK binding to 20S immunoproteasome beta 2 in human Raji cell lysates at 0.3 uM in presence of 3-probe mixture by competitive ABPP assay; assay type: subcellular; conditions: Lysate
[24] = molecular target: T4, Proteasome subunit beta type-10 (Homo sapiens); experiment: Inhibition of Morp-Ala-Tyr(O-C2H4-BODIPY(FL))-1-DecAla-EK binding to immunoproteasome beta 2 in human Raji cell lysates at 0.3 uM by competitive ABPP assay; assay type: subcellular; conditions: Lysate; procedure, shortened: as §2

Compound | IC50 [1] [µM] | IC50 [2] [µM] | IC50 [3] [µM] | IC50 [4] [µM] | IC50 [5] [µM] | IC50 [10] [µM] | Ratio IC50 (Homo sapiens [11]) | IC50 [12] [µM] | IC50 [13] [µM] | IC50 [14] [µM] | IC50 [15] [µM] | Ratio IC50 (Homo sapiens [16]) | Ratio IC50 (Homo sapiens [17]) | Ratio IC50 (Homo sapiens [18]) | Ratio IC50 (Homo sapiens [19]) | Ratio IC50 (Homo sapiens [20]) | IC50 [21] [µM] | also measured
CC(C)C[C@H](NC(=O)[C@H](Cc1ccccc1)N=[N+]=[N-])C(=O)N[C@@H](CC(C)C)C(=O)N[C@H](/C=C/S(C)(=O)=O)Cc1ccc(CN)cc1 | 0.02 | 1.17 | 0.41 | > 10 | > 10 |  |  |  |  |  |  |  |  |  |  |  |  | inhibition [6]: Active; inhibition [7]: Active; inhibition [8]: Active
CC1=CC(C)=N/C1=C(/CCCCc1cn(CCOc2ccc(C[C@H](NC(=O)[C@H](C)NC(=O)CN3CCOCC3)C(=O)N[C@@H](CC3CCCC4CCCCC43)C(=O)[C@@]3(C)CO3)cc2)nn1)c1c(C)cc(C)n1B(F)F (some centres not stated) |  |  |  |  |  |  |  |  |  |  |  |  |  |  |  |  |  | Activity [9]: Active
CC(C)C[C@H](NC(=O)c1cnccn1)C(=O)N[C@@H](CC(C)C)C(=O)N[C@H](/C=C/S(C)(=O)=O)Cc1ccc(CN)cc1 | 2.9 | > 100 | > 10 | > 10 | > 10 | 6.5 | 40 | > 10 | > 100 | > 100 | > 100 | 17 | > 600 | > 600 | > 600 | > 600 | > 10 | 
CC(C)C[C@H](NC(=O)[C@H](Cc1ccccc1)N=[N+]=[N-])C(=O)N[C@@H](C)C(=O)N[C@H](/C=C/S(C)(=O)=O)Cc1ccc(CN)cc1 | 0.14 |  | > 10 | > 10 |  | 0.325 |  | > 10 |  |  | > 100 |  |  |  |  |  |  | inhibition [22]: Active; inhibition [23]: Active; inhibition [24]: Active
CC(C)C[C@H](NC(=O)[C@H](Cc1ccccc1)N=[N+]=[N-])C(=O)NCC(=O)N[C@H](/C=C/S(C)(=O)=O)Cc1ccc(CN)cc1 | 2.5 | 12.7 | > 10 | > 10 | > 10 | 5.9 | 224 | > 10 | 8.6 | > 100 | > 100 | 54 | > 2200 | > 2200 | 187 | 276 | > 10 | 
